In the library only some 3.6% were active in any assay of this set; here they are far more common.
GRIN3A LBD mod – modulators (binders) of human NR3A ligand-binding domain | Tm shift relative to glycine control, % at 25 µM | NR3A LBD differential scanning fluorimetry, Tm shift; 0% = protein alone, 100% = glycine-bound protein | 340,000 tested, 2.5% active | AID 1259313;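 active means melting temperature shift of at least 10% of the positive control shift, at one fixed dose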
NadD block – blocks S. aureus nicotinate mononucleotide adenylyltransferase; purified NadD enzyme, colorimetric absorbance read-out; inhibition, % at 20 µM; 360,000 tested, 0.78% active; AID 602399; in the data active means inhibition above about 26%
SENP1 inh – inhibitors of human SENP1 SUMO protease catalytic domain; recombinant SENP1 catalytic domain, CyPet-SUMO1-YPet FRET cleavage; inhibition, % at 10 µM; 360,000 tested, 0.21% active; AID 624204;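 active means inhibition at least 30% at 10 µM, raw YFP signal under a set limit, fluorescence ratio 0.5 to 1.5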;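 further: 0% = enzyme with DMSO and 100% = no enzyme wells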
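Assay system – human recombinant His6-tagged SENP1 catalytic domain enzyme · Input – SENP1 enzyme, 20 pM final · Buffer or medium – Tris pH 8 buffer plus EDTA, NaCl, BME, BSA, NP40, catalase · Schedule – 50 min reaction at room temperature · Technique – FRET read of cyan and yellow fluorescence · Control set – no-enzyme wells low, DMSO-plus-enzyme wells high control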
ATG4B inhibitor – ATG4B (human) cysteine protease inhibition; 340,000 tested, 0.51% active; ATG4B cleavage of LC3-PLA2, NBD-HPC fluorescence, 1 h; Q9Y4P1; inhibition, % at 8.33 µM; in the data active means inhibition above about 40%
UCH37 DUB inh – inhibitors of human deubiquitinating enzyme UCH37 | inhibition, % (no concentration beside the values) | purified proteasome/UCH37, Ub-AMC cleavage fluorescence | Q9Y5K5 | 330,000 tested, 0.33% active | AID 588478;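 active means mean inhibition over replicate wells above about 20%, limit read from the data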;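 further: 0% = compound-free wells with enzyme and 100% = wells lacking proteasome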
Target sequence (Q9Y5K5 whole entry, looked up): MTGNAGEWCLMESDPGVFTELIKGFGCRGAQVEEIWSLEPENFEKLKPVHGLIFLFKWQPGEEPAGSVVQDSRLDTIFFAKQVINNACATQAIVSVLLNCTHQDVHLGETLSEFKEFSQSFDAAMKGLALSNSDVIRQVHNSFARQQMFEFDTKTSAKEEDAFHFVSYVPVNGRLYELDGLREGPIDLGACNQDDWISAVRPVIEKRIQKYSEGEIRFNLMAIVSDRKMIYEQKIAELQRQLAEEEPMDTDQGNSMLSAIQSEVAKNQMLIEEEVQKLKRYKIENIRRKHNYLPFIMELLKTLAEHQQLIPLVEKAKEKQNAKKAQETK
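Material: Human UCH37 enzyme supplied as purified proteasome complex | Schedule: 30 min preincubation with enzyme, 25 min cleavage at room temperature | Detection: AMC fluorescence 355/460 nm | Measure: % inhibition of Ub-AMC cleavage fluorescence | Controls: Wells without proteasome as full block, compound-free enzyme plus substrate as uninhibited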
* = called active by the depositor; · = no result shown.

SMILES | GRIN3A LBD mod | NadD block | SENP1 inh | ATG4B inhibitor | UCH37 DUB inh
CCOc1ccc(/C=N/NC(=O)c2nnn(-c3nonc3N)c2CN2CCC(C)CC2)cc1 | 11* | 5 | 1 | 5 | ·
Nc1nnc(-c2ccc(Cl)cc2Cl)s1 | 12* | 0 | 0 | 2 | -4
O=C1NN(c2ccccc2)C(=O)/C1=C\c1cccn1-c1ccc(Cl)c([N+](=O)[O-])c1 | -1 | 42* | 3 | 23 | 7
N#CNc1nc(O)cc(=O)[nH]1 | 1 | 0 | 29* | 1 | 4
CC(=O)/C(N=Nc1ccc(C(=O)O)cc1[N+](=O)[O-])=C(\C)O | 0 | -2 | 3 | -9 | 17
COc1cc(/C=C2/CC/C(=C/c3ccc(O)c(OC)c3)C2=O)ccc1O | 14* | 17 | -39 | 29 | 5
CC(C)n1c(N=Cc2ccccc2O)nc2ccccc21 | · | · | · | · | 0
COc1ccc(C2=NOC(C)(c3nnc(Cc4ccccc4)o3)C2)cc1 (stereo not drawn) | 1 | -2 | 1 | -2 | 29*
Cc1cccc(C=Nn2c(COc3ccccc3)n[nH]c2=S)c1 | · | · | · | · | 2
CCc1c(C(=O)NN=Cc2cn[nH]c2-c2ccc(F)cc2)csc1C | · | · | · | · | 6
COc1cc(C(=O)COC(=O)C2CCN(c3ccc(C(F)(F)F)cn3)CC2)ccc1OC(F)F | 11* | 13 | 0 | -4 | -1
S=C(NCCc1ccccc1)NC1CCC(NC(=S)NCCc2ccccc2)CC1 (stereo not drawn) | 1 | 3 | 1 | -13 | 2
CN(Cc1ccccc1)C(=O)NC1CCCCC1 | -1 | 1 | 0 | -13 | 2
COc1sc(SC)cc1C=NNC(=O)c1ccncc1 | · | · | · | · | 6
CCOC(=O)c1c(C)[nH]c(C(=O)NN=Cc2ccc(Br)cc2)c1C | · | · | · | · | -5
N#Cc1cnc(Nc2ccc(F)cc2)nc1N | 13* | -8 | 0 | -4 | 6
COc1ccc(C(=O)NN=Cc2cc3ccccc3[nH]c2=S)cc1 | · | · | · | · | 3
CCOc1cc(C=NNC(=O)C(=O)NCCCOC(C)C)cc(Br)c1O | · | · | · | · | 11
COc1cccc(-c2c(C(=O)NN=Cc3ccc(C)o3)nnn2-c2nonc2N)c1 | · | · | · | · | -22
O=[N+]([O-])c1ccc(C=NN2CCN(c3ccncc3S(=O)(=O)N3CCCCC3)CC2)cc1 | · | · | · | · | 3
S=C(NCCc1ccccc1)N1CCc2ccccc2C1 | -8 | -4 | 2 | -4 | 22*
Fc1cccc(NC(=S)Nc2ccc(Br)cc2)c1 | 27* | -4 | -1 | 1 | 1
O=C(NN=Cc1ccc2c(c1)OCO2)c1ccco1 | · | · | · | · | 6
O=C(Nc1cccc(NC(=O)c2cccc(F)c2)n1)c1cccc(F)c1 | 12* | 2 | -4 | 7 | 3
CC(C)OCCCNC(=O)c1c(N)n(N=Cc2ccccn2)c2nc3ccccc3nc12 | · | · | · | · | -6
SMILES | GRIN3A LBD mod | NadD block | SENP1 inh | ATG4B inhibitor | UCH37 DUB inh
COc1cc(Cl)ccc1OCc1cc(C(=O)N(C)Cc2nnc(C)o2)no1 | 10* | -3 | 0 | -4 | 1
Cc1occc1C(=O)Nc1ccc(OCc2ccccc2)cc1 | 26* | -8 | 1 | -6 | 3
CS(=O)(=O)c1ccc2nc(NC(=O)c3cc4ccccc4o3)sc2c1 | 26* | -6 | -1 | -12 | -17
C[C@H](CO)N1C[C@H](C)[C@@H](CN(C)Cc2ccc(Cl)c(Cl)c2)Oc2c(NC(=O)CCC(F)(F)F)cccc2C1=O | -11 | -3 | 1 | -12 | 3
Cc1cc([N+](=O)[O-])nn1Cc1ccc(C(=O)NN=Cc2ccccc2)cc1 | · | · | · | · | 2
COc1ccc(CN(Cc2ccc(C(=O)O)cc2)C(=S)Nc2cccc(C)c2)cc1OC | 12* | 2 | 2 | -4 | 3
CC(C)=C[C@H]1C[C@H](C)[C@H]2CC[C@H](C)c3c(O[C@@H]4OC[C@@H](O)[C@H](O)C4O)c(O)c(C)c1c32 (stereo partly drawn) | 29* | -8 | 2 | -17 | -2
Cc1ccc(S(=O)(=O)N(C)C)cc1NC(=O)COC(=O)COc1ccc2c(C)cc(=O)oc2c1 | -2 | 0 | -1 | -19 | -45
COc1ccc(C=Nn2c(COc3ccccc3)n[nH]c2=S)cc1OC | · | · | · | · | 6
Cc1ccc(NC(=O)Nc2cccc(F)c2)nc1 | 21* | -1 | 0 | 3 | 5
O=[N+]([O-])c1cccc(S(=O)(=O)c2ccc(NCCO)c([N+](=O)[O-])c2)c1 | -38 | -3 | 4 | 3 | 32*
Cc1cccc(-c2n[nH]c(=S)n2N=C/C=C/c2ccco2)c1 | · | · | · | · | 9
O=C(Cn1c(=O)[nH]c2ccccc2c1=O)N1CCN(c2cccc(Cl)c2)CC1 | -1 | -1 | 2 | 3 | -3

Screening data (PubChem BioAssay)
